Data published in ChEMBL document CHEMBL1759995, “Potential CRF1R PET imaging agents: N-fluoroalkyl-8-(6-methoxy-2-methylpyridin-3-yl)-2,7-dimethyl-N-alkylpyrazolo[1,5-a][1,3,5]triazin-4-amines” (Bioorg Med Chem Lett, 2011).

Assays:
[1] = biological target: T1, Corticotropin-releasing factor receptor 1 (Rattus norvegicus, UniProt P35353); test: Displacement of [125I]-o-CRF from CRF1 receptor in rat frontal cortex by rapid filtration technique; format: tissue-based
T1 sequence (P35353 whole entry): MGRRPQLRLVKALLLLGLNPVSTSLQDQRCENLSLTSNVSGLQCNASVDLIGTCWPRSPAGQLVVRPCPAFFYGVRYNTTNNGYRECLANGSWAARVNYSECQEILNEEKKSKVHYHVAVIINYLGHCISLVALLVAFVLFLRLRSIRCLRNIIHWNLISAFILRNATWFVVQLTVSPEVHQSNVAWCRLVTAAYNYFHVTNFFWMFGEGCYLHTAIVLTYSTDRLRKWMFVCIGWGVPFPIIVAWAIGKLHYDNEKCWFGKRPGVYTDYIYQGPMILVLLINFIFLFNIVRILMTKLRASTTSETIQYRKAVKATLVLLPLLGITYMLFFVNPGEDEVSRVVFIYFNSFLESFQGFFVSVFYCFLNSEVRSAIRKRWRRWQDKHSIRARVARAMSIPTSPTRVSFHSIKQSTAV
Outline: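 Frozen rat frontal cortex homogenized in 50 mM HEPES (pH 7.0 at 23 °C) with MgCl2, EGTA, protease inhibitors, 0.005% Triton X-100, bacitracin and 0.1% ovalbumin; pellet washed twice by centrifugation at 32,000 g. Membranes (25 µg/well) incubated with 150 pM 125I-o-CRF and compounds 2 h at 21 °C. Bound ligand captured on PEI-treated GF/B filters, washed with ice-cold PBS/0.01% Triton. IC50 from inhibition of specific binding.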

[2] = Lipophilicity, log D of the compound in octanol-phosphate buffer at pH 7.4 by Shake flask method; format: physicochemical
Outline: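 Shake-flask partitioning between 25 mM phosphate buffer (pH 7.4) and octanol, both pre-saturated by mixing and standing overnight. A 1.0 mg sample dissolved in 1 mL octanol and added to 50 mL octanol-saturated buffer.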

SMILES | IC50 [1] [nM] | logD [2]
COc1ccc(-c2c(C)nn3c(N(CCC#N)CCCF)nc(C)nc23)c(C)n1 | 6.5 | 3.5
COCCN(CCCF)c1nc(C)nc2c(-c3cnc(OC)nc3)c(C)nn12 | 390 | 3.2
COCCN(CCCF)c1nc(C)nc2c(-c3ccc(OC)nc3C)c(C)nn12 | 1.9 | 4.1
COCCN(CCCF)c1nc(C)nc2c(-c3cnc(OC)nc3OC)c(C)nn12 | > 10000 | 1.8
COCCN(CCCF)c1nc(C)nc2c(-c3ccc(OC)nc3)c(C)nn12 | 35 | 3.4

The remaining compounds from weak to strong by IC50 [1], led by results:

IC50 [1] [nM] | logD [2] | SMILES
5.8 | 4.5 | CCN(CCF)c1nc(C)nc2c(-c3ccc(OC)nc3C)c(C)nn12
5.5 | 4.6 | COCCN(CCF)c1nc(C)nc2c(-c3ccc(OC)nc3C)c(C)nn12
1.6 | 4.8 | CCN(CCCF)c1nc(C)nc2c(-c3ccc(OC)nc3C)c(C)nn12
